The source made the active and inactive calls. No cut-off for these calls is given here.
Assays:
[1] = molecular target: Cyclin-dependent kinase 2/cyclin E1 (Homo sapiens, UniProt P24941); test: Inhibition of CDK2/cyclin E (unknown origin) using histone 1 protein substrate incubated for 120 mins measured after 40 mins incubation under dark by ADP-glo based luminescence assay; assay type: protein-complex assay
In short: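 In-house ADP-Glo assay with 2 mM DMSO stocks. Kinases were CDK1/cyclin B at 1 nM, CDK2/cyclin E1 at 10 nM and CDK7/cyclin H/MAT1 at 40 nM. Substrate was histone 1 for CDK1 and CDK2, and a RNA pol II CTD peptide for CDK7. Compound at 8–10 concentrations, 1:3 serial, final DMSO 0.5%. Reactions ran 60–120 min at room temperature, then ADP-Glo reagent 40 min in the dark, then detection reagent 40 min, read by luminescence. Ki was derived from IC50 by Cheng-Prusoff.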

[2] = Inhibition of FLT3 ITD-NPOS mutant (unknown origin) incubated for 120 mins by ADP-glo based luminescence assay; set-up: species or system Homo sapiens
[3] = Inhibition of FLT3 ITD-W51 mutant (unknown origin) incubated for 120 mins by ADP-glo based luminescence assay; set-up: species or system Homo sapiens
[4] = molecular target: Receptor-type tyrosine-protein kinase FLT3 (Homo sapiens, UniProt P36888, R595-E596INSEY); test: Inhibition of FLT3 R595_E596insEY mutant (unknown origin) incubated for 120 mins by ADP-glo based luminescence assay
THP-1 = test: Antiproliferative activity against human THP-1 cells harboring wild type FLT3 assessed as reduction in cell viability after 72 hrs by resazurin assay; assay type: functional
In short: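 Cells seeded and pre-incubated 24 h at 37 °C, 5% CO2, then given a five-fold dilution series of compound (from 10 mM DMSO stock) in medium, in triplicate. Resazurin added after 72 h exposure, 4 h in dark at 37 °C. Fluorescence read at 570/585 nm, normalised to DMSO vehicle. GI50 by non-linear regression; mean ± SD of at least two replicates.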

MV4-11 [5] = test: Induction of apoptosis in human MV4-11 cells assessed as necrotic cells at 5 x GI50 concentration incubated for 24 hrs by annexin V-FITC and propidium iodide staining based flow cytometry (reference value: 0.75 %); assay type: functional
MV4-11 [6] = test: Induction of apoptosis in human MV4-11 cells assessed as viable cells at 10 x GI50 concentration incubated for 24 hrs by annexin V-FITC and propidium iodide staining based flow cytometry (reference value: 84.68 %); assay type: functional
MV4-11 [7] = test: Induction of apoptosis in human MV4-11 cells assessed as viable cells at 20 x GI50 concentration incubated for 24 hrs by annexin V-FITC and propidium iodide staining based flow cytometry (reference value: 84.68 %); assay type: functional
MV4-11 [8] = test: Induction of apoptosis in human MV4-11 cells assessed as necrotic cells at 5 x GI50 concentration incubated for 48 hrs by annexin V-FITC and propidium iodide staining based flow cytometry (reference value: 0.45 %); assay type: functional
MV4-11 [9] = test: Induction of apoptosis in human MV4-11 cells assessed as necrotic cells at 10 x GI50 concentration incubated for 48 hrs by annexin V-FITC and propidium iodide staining based flow cytometry (reference value: 0.45 %); assay type: functional
MV4-11 [10] = test: Induction of apoptosis in human MV4-11 cells assessed as early apoptotic cells at 20 x GI50 concentration incubated for 48 hrs by annexin V-FITC and propidium iodide staining based flow cytometry (reference value: 1.08 %); assay type: functional
MV4-11 [11] = test: Induction of apoptosis in human MV4-11 cells assessed as late apoptotic cells at 20 x GI50 concentration incubated for 48 hrs by annexin V-FITC and propidium iodide staining based flow cytometry (reference value: […] %); assay type: functional
U-937 [12] = test: Induction of apoptosis in human U937 cells assessed as early apoptotic cells at 1 x GI50 concentration incubated for 24 hrs by annexin V-FITC and propidium iodide staining based flow cytometry (Rvb =1.81 %); assay type: functional
U-937 [13] = test: Induction of apoptosis in human U937 cells assessed as necrotic cells at 1 x GI50 concentration incubated for 24 hrs by annexin V-FITC and propidium iodide staining based flow cytometry (reference value: 1.10 %); assay type: functional
U-937 [14] = test: Induction of apoptosis in human U937 cells assessed as early apoptotic cells at 5 x GI50 concentration incubated for 24 hrs by annexin V-FITC and propidium iodide staining based flow cytometry (Rvb =1.81 %); assay type: functional
U-937 [15] = test: Induction of apoptosis in human U937 cells assessed as early apoptotic cells at 10 x GI50 concentration incubated for 24 hrs by annexin V-FITC and propidium iodide staining based flow cytometry (reference value: 1.81 %); assay type: functional
U-937 [16] = test: Induction of apoptosis in human U937 cells assessed as necrotic cells at 10 x GI50 concentration incubated for 24 hrs by annexin V-FITC and propidium iodide staining based flow cytometry (reference value: 1.10 %); assay type: functional
U-937 [17] = test: Induction of apoptosis in human U937 cells assessed as early apoptotic cells at 20 x GI50 concentration incubated for 24 hrs by annexin V-FITC and propidium iodide staining based flow cytometry (reference value: 1.81 %); assay type: functional
U-937 [18] = test: Induction of apoptosis in human U937 cells assessed as viable cells at 20 x GI50 concentration incubated for 24 hrs by annexin V-FITC and propidium iodide staining based flow cytometry (reference value: 85.68 %); assay type: functional
[19] = molecular target: Receptor-type tyrosine-protein kinase FLT3 (Homo sapiens) (UniProt P36888); test: Inhibition of FLT3-mediated signalling pathway in human MV4-11 cells assessed as inhibition of STAT5 phosphorylation upto 20 x GI50 concentration incubated for 6 hrs by western blot analysis; assay type: cell-based
In short: (§1)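 Cells lysed in phosphate lysis buffer with protease inhibitors and protein quantified. Western blots probed phospho and total STAT5, AKT, ERK, S6RP and eIF4E, plus full-length and cleaved PARP and caspase-3, with β-actin as loading control. At least two independent experiments.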

[20] = molecular target: Receptor-type tyrosine-protein kinase FLT3 (Homo sapiens) (UniProt P36888); test: Inhibition of FLT3-mediated signalling pathway in human MV4-11 cells assessed as increase in cleaved PARP expression upto 20 x GI50 concentration incubated for 6 hrs by western blot analysis; assay type: cell-based; in short: as §1
U-937 [21] = test: Induction of apoptosis in human U937 cells assessed as late apoptotic cells at 5 x GI50 concentration incubated for 48 hrs by annexin V-FITC staining based flow cytometry (Rvb =9.82 %); assay type: functional
U-937 [22] = test: Induction of apoptosis in human U937 cells assessed as late apoptotic cells at 10 x GI50 concentration incubated for 48 hrs by annexin V-FITC staining based flow cytometry (reference value: 9.82 %); assay type: functional
U-937 [23] = test: Induction of apoptosis in human U937 cells assessed as viable cells at 10 x GI50 concentration incubated for 48 hrs by annexin V-FITC staining based flow cytometry (reference value: 86.25 %); assay type: functional
[24] = molecular target: Receptor-type tyrosine-protein kinase FLT3 (Homo sapiens) (UniProt P36888); test: Inhibition of FLT3-mediated signalling pathway in human U-937 cells assessed as inhibition of AKT phosphorylation upto 20 x GI50 concentration incubated for 6 hrs by western blot analysis; assay type: cell-based; in short: as §1
[25] = molecular target: Receptor-type tyrosine-protein kinase FLT3 (Homo sapiens, UniProt P36888, ITD); test: Inhibition of FLT3 ITD mutant (unknown origin) using Glu/Tyr peptide substrate incubated for 80 mins measured after 40 mins incubation under dark by ADP-glo based luminescence assay
Chain of Receptor-type tyrosine-protein kinase FLT3 (Homo sapiens, UniProt P36888, ITD) (P36888 whole entry, looked up, stated change not applied): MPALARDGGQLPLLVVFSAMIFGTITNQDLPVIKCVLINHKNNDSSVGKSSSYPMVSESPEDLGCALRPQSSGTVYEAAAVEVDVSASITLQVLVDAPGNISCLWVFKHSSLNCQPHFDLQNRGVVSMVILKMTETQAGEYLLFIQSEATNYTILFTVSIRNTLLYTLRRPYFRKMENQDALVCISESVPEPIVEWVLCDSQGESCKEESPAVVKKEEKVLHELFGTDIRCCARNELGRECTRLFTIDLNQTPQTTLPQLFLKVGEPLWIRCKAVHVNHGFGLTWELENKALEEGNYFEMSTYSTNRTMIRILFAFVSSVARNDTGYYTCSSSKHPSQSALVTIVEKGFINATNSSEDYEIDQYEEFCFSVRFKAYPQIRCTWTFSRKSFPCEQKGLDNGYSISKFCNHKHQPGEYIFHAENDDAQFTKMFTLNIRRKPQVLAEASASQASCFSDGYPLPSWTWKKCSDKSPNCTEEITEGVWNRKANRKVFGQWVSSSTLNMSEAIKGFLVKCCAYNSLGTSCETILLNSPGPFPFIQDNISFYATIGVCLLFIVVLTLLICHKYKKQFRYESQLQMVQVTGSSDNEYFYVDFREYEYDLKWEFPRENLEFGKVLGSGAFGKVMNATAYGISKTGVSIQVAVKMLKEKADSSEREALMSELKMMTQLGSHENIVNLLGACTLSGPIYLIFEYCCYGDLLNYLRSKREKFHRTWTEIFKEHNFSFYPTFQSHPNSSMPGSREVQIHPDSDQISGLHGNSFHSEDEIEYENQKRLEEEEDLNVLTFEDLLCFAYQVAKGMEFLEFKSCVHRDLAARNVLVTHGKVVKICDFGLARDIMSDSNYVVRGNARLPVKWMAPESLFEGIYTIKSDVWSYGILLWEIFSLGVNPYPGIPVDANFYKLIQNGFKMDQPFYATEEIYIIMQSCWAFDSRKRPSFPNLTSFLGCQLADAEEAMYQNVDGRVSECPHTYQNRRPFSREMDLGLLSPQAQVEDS

Chain of Receptor-type tyrosine-protein kinase FLT3 (Homo sapiens) (P36888 whole entry): as the sequence (P36888 whole entry, looked up, stated change not applied) above
Chain of Receptor-type tyrosine-protein kinase FLT3 (Homo sapiens, UniProt P36888, R595-E596INSEY) (P36888 whole entry, looked up, stated change not applied): as above

Compound: CC(=O)N1CCN(c2ccc(Nc3nccc(-c4cn(C)c5ncccc45)n3)cc2)CC1
- Ki [1]: > 5000 nM
- Ki [2]: 262 nM
- Ki [3]: 84 nM
- Ki [4]: 77 nM
- GI50 (THP-1): 7720 nM
- Activity (MV4-11 [5]): 1.86%
- Activity (MV4-11 [6]): 75%
- Activity (MV4-11 [7]): 73.52%
- Activity (MV4-11 [8]): 0.86%
- Activity (MV4-11 [9]): 1.48%
- Activity (MV4-11 [10]): 2.17%
- Activity (MV4-11 [11]): 1.56%
- Activity (U-937 [12]): 2.41%
- Activity (U-937 [13]): 1.42%
- Activity (U-937 [14]): 2.15%
- Activity (U-937 [15]): 2.48%
- Activity (U-937 [16]): 1.4%
- Activity (U-937 [17]): 2.63%
- Activity (U-937 [18]): 85.3%
- inhibition [19]: Active
- Activity [20]: Active
- Activity (U-937 [21]): 8.16%
- Activity (U-937 [22]): 12.02%
- Activity (U-937 [23]): 83.36%
- inhibition [24]: Active
- Ki [25]: 2 nM

— ChEMBL document CHEMBL4813946, “Discovery of novel 4-azaaryl-N-phenylpyrimidin-2-amine derivatives as potent and selective FLT3 inhibitors for acute myeloid leukaemia with FLT3 mutations” (Eur J Med Chem, 2021)
